Source: ChEMBL document CHEMBL1122413, “Chloralanyl and propargylglycyl dipeptides. Suicide substrate containing antibacterials” (1983)

What was measured:
[1] = system: Escherichia coli; assay: Minimum inhibitory concentration against Escherichia coli; type: functional
How it was run: (§1)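 Agar dilution on defined peptide susceptibility medium with peptide in serial twofold dilutions. Strains subcultured on blood or chocolate agar. Inoculum from overnight culture in liquid peptide medium, diluted to approx 1×10^7 cfu/mL, applied by Steers replicator. Plates incubated overnight at 37 °C. MIC taken as lowest concentration permitting fewer than ten colonies at 16–18 h.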

[2] = system: Klebsiella aerogenes; assay: Minimum inhibitory concentration against Enterobacter aerogenes; type: functional; how it was run: as §1
[3] = system: Enterobacter cloacae; assay: Minimum inhibitory concentration against Enterobacter cloacae; type: functional; how it was run: as §1
[4] = system: Haemophilus influenzae; assay: Minimum inhibitory concentration against Hemophilus influenzae; type: functional
How it was run: (§2)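 Agar dilution on defined peptide susceptibility medium with hemin (25 μg/mL), NAD (25 μg/mL) and Isovitalex (1%) added, peptide in serial twofold dilutions. Colonies from overnight chocolate or blood agar resuspended in liquid peptide medium to 10⁸ cfu/mL, applied by Steers replicator. Incubation overnight at 37 °C under 7% CO₂. MIC: lowest concentration giving fewer than ten colonies at 16–18 h.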

[5] = system: Klebsiella pneumoniae; assay: Minimum inhibitory concentration against Klebsiella pneumoniae; type: functional; how it was run: as §1
[6] = system: Morganella morganii; assay: Minimum inhibitory concentration against Morganella morganii; type: functional; how it was run: as §1
[7] = system: Pseudomonas aeruginosa; assay: Minimum inhibitory concentration against Pseudomonas aeruginosa; type: functional; how it was run: as §1
[8] = system: Proteus mirabilis; assay: Minimum inhibitory concentration against Proteus mirabilis; type: functional; how it was run: as §1
[9] = system: Serratia marcescens; assay: Minimum inhibitory concentration against Serratia marcescens; type: functional; how it was run: as §1
[10] = system: Shigella flexneri; assay: Minimum inhibitory concentration against Shigella flexneri; type: functional; how it was run: as §1
[11] = system: Staphylococcus epidermidis; assay: Minimum inhibitory concentration against Staphylococcus epidermidis; type: functional; how it was run: as §1
[12] = system: Streptococcus agalactiae; assay: Minimum inhibitory concentration against Streptococcus agalactiae; type: functional; how it was run: as §2
[13] = system: Staphylococcus aureus; assay: Minimum inhibitory concentration against Staphylococcus aureus; type: functional; how it was run: as §1
[14] = system: Enterococcus faecalis; assay: Minimum inhibitory concentration against Streptococcus faecalis; type: functional; how it was run: as §1
[15] = system: Streptococcus pyogenes; assay: Minimum inhibitory concentration against Streptococcus pyogenes; type: functional; how it was run: as §2
[16] = system: Salmonella typhimurium; assay: Minimum inhibitory concentration against Salmonella Typhimurium

Measured: MIC

C[C@H](N)C(=O)N[C@@H](C)C(=O)O.O=C(O)C(F)(F)F
> 100 µg/mL: all assays above
